Test results reported in ChEMBL document CHEMBL4765349, “Design, synthesis and biological evaluation of novel N-sulfonylamidine-based derivatives as c-Met inhibitors via Cu-catalyzed three-component reaction” (Eur J Med Chem, 2020).

Tests used:
[1] = Toxicity in Balb/c mouse assessed as survival rate at 100 mg/kg, ip measured after 15 days; type: organism-based; settings: in vivo, time 15 day
Summary of the method: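 Acute toxicity: 8-week-old male BALB/c mice, randomized in groups of n = 10, given a single intraperitoneal injection on day zero (vehicle only, 100, 200, 300 or 400 mg/kg). A further untreated group served as normal control. Survival on day 15 was reported as a percentage.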

[2] = molecular target: Vascular endothelial growth factor receptor 3 (Homo sapiens, UniProt P35916); test: Inhibition of FLT-4 (unknown origin) using poly (Glu, Tyr)4:1 as substrate in presence of ATP measured after 30 mins by HTRF assay
Summary of the method: (§1)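 Kinase inhibition measured by homogeneous time-resolved fluorescence (HTRF) across a panel of Ron, ALK and other tyrosine kinases, with IC50 as the read-out.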

[3] = molecular target: Platelet-derived growth factor receptor alpha (Homo sapiens, UniProt P16234); test: Inhibition of PDGFR alpha (unknown origin) using poly (Glu, Tyr)4:1 as substrate in presence of ATP measured after 30 mins by HTRF assay; summary of the method: as §1
A549 [4] = test: Induction of apoptosis in human A549 cells assessed as early apoptosis measured after 12 hrs by Annexin V-FITC/ Propidium iodide stain based flow cytometry assay; type: functional, cell-based; settings: dose 0.25-1 µM
Summary of the method: (§2)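 Cells double-stained with FITC-annexin V and propidium iodide, then flow cytometry gave the percentages of early and late apoptotic cells.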

[5] = Clearance in Balb/c mouse at 8 mg/kg, po measured after 24 hrs by LC/MS/MS analysis; type: ADME, organism-based; settings: in vivo
Summary of the method: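 Clearance from the plasma profile of BALB/c mice after a single oral dose of 8 mg/kg.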

[6] = Toxicity in Balb/c mouse assessed as no abnormality at 100 to 200 mg/kg, ip measured after 15 days; type: organism-based; settings: in vivo, 360 h, dose 100-200 mg/kg, time 15 day
Summary of the method: (§3)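 Acute toxicity in 8-week-old male BALB/c mice, randomized into groups of n = 10. Single intraperitoneal dose on day 0 of vehicle or 100, 200, 300 or 400 mg/kg, plus an untreated control group. Mice watched for 15 days for deaths, abnormalities, anaphylactic or allergic reactions and body weight loss.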

[7] = Half life in Balb/c mouse at 8 mg/kg, po measured after 24 hrs by LC/MS/MS analysis; type: ADME, organism-based; settings: in vivo
Summary of the method: (§4)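 BALB/c mice dosed once orally at 8 mg/kg or intravenously at 2 mg/kg. Plasma concentration followed over time, and Cmax, Tmax, AUC0-∞, elimination half-life, clearance and oral bioavailability were derived from it.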

[8] = molecular target: Hepatocyte growth factor receptor (Homo sapiens, UniProt P08581); test: Inhibition of c-MET (unknown origin) using poly (Glu, Tyr)4:1 as substrate in presence of ATP measured after 30 mins by HTRF assay
[9] = molecular target: Mast/stem cell growth factor receptor Kit (Homo sapiens, UniProt P10721); test: Inhibition of c-Kit (unknown origin) using poly (Glu, Tyr)4:1 as substrate in presence of ATP measured after 30 mins by HTRF assay; summary of the method: as §1
[10] = Selectivity index, ratio of IC50 for human HUVEC cells assessed as inhibition of cell proliferation to IC50 of HT-29 cells assessed as inhibition of cell proliferation; type: toxicity; settings: HUVEC cells versus HT-29 cells, read-out: Selectivity Index
[11] = AUC (0 to infinity) in Balb/c mouse at 8 mg/kg, po measured after 24 hrs by LC/MS/MS analysis; type: ADME, organism-based; design: route oral, time 24 hrs, dose 8 mg/kg; settings: in vivo; summary of the method: as §4
FHC = test: Cytotoxicity against human FHC cells assessed as inhibtion of cell proliferation measured after 72 hrs by MTT assay
[12] = Cmax in Balb/c mouse at 8 mg/kg, po measured after 24 hrs by LC/MS/MS analysis; type: ADME, organism-based; design: route oral, time 24 hrs, dose 8 mg/kg; settings: in vivo; summary of the method: as §4
HT-29 = test: cells; settings: Homo sapiens, HT-29, 72 h
A549 [13] = test: Induction of apoptosis in human A549 cells assessed as late apoptosis measured after 12 hrs by Annexin V-FITC/ Propidium iodide stain based flow cytometry assay; type: functional, cell-based; settings: dose 0.25-1 µM; summary of the method: as §2
[14] = molecular target: Macrophage-stimulating protein receptor (Homo sapiens, UniProt Q04912); test: Inhibition of Ron (unknown origin) using poly (Glu, Tyr)4:1 as substrate in presence of ATP measured after 30 mins by HTRF assay; summary of the method: as §1
HUVEC = test: cells; settings: Homo sapiens, 72 h
[15] = molecular target: Platelet-derived growth factor receptor beta (Homo sapiens, UniProt P09619); test: Inhibition of PDGFR beta (unknown origin) using poly (Glu, Tyr)4:1 as substrate in presence of ATP measured after 30 mins by HTRF assay; summary of the method: as §1
[16] = Toxicity in Balb/c mouse assessed as body weight at 100 to 200 mg/kg, ip measured after 15 days; type: organism-based; settings: in vivo, 360 h, dose 100-200 mg/kg, time 15 day; summary of the method: as §3
A549 [17] = test: cells; settings: Homo sapiens, A549, 72 h
[18] = Toxicity in Balb/c mouse assessed as anaphylactic response at 100 to 200 mg/kg, ip measured after 15 days; type: organism-based; settings: in vivo, 360 h, dose 100-200 mg/kg, time 15 day; summary of the method: as §3

Mast/stem cell growth factor receptor Kit, sequence (P10721 whole entry): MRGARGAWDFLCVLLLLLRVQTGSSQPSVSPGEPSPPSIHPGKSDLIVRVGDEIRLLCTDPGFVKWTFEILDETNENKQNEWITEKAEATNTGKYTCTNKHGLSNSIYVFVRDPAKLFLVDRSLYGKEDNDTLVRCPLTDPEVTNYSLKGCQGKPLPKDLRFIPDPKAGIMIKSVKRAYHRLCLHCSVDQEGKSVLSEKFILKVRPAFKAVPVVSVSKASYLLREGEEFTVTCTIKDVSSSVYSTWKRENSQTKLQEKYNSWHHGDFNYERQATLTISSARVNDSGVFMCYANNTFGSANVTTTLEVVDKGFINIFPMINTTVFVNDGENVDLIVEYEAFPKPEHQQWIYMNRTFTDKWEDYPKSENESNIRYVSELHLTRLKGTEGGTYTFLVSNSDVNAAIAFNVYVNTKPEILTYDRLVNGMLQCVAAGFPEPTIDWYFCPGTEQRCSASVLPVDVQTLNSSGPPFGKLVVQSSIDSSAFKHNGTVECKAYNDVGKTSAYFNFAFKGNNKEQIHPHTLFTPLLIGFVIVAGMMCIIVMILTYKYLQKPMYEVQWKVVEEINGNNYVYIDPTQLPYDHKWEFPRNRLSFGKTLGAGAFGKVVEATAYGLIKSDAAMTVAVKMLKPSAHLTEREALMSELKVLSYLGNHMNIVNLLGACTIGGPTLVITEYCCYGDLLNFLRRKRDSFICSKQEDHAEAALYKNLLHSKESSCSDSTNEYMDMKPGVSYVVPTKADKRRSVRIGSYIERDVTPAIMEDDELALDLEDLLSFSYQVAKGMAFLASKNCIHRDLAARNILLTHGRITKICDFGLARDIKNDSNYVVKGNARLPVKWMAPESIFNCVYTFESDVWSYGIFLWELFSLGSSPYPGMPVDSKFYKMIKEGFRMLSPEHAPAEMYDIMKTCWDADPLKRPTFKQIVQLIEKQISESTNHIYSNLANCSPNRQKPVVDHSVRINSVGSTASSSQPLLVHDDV
Vascular endothelial growth factor receptor 3, sequence (P35916 whole entry): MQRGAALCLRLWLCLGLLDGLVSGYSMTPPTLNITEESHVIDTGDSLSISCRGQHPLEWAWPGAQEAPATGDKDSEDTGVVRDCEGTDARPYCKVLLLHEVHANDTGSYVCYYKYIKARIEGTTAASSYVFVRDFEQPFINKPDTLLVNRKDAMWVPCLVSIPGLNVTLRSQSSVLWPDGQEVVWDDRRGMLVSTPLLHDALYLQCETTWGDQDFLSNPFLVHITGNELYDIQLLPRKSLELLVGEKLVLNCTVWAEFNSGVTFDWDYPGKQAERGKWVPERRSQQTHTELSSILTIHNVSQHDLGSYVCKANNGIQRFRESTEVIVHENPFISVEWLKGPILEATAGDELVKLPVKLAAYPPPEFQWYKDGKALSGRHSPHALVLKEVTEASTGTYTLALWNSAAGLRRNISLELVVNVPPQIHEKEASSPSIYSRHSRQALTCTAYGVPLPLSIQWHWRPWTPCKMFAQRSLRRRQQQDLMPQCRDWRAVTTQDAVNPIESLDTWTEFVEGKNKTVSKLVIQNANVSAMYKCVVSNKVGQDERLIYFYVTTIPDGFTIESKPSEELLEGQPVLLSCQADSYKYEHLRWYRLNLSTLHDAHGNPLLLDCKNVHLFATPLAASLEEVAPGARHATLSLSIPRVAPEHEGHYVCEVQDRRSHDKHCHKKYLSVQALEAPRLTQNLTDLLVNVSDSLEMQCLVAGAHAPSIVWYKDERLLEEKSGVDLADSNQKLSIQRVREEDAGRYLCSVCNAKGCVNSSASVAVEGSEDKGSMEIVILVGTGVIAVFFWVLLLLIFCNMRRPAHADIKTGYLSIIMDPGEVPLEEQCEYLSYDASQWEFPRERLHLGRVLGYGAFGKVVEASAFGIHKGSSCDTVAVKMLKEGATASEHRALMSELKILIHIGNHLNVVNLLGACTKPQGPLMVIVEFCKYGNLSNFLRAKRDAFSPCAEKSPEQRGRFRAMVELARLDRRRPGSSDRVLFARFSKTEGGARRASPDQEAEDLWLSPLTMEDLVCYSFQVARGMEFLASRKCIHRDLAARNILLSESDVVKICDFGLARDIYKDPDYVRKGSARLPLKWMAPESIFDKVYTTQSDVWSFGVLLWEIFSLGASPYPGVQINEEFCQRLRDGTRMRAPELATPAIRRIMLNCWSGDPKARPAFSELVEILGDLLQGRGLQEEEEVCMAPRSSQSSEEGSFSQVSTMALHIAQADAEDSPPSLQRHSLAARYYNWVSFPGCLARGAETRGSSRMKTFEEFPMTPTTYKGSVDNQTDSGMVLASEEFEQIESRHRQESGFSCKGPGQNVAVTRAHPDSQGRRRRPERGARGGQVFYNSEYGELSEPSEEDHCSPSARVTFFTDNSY
Platelet-derived growth factor receptor beta, sequence (P09619 whole entry): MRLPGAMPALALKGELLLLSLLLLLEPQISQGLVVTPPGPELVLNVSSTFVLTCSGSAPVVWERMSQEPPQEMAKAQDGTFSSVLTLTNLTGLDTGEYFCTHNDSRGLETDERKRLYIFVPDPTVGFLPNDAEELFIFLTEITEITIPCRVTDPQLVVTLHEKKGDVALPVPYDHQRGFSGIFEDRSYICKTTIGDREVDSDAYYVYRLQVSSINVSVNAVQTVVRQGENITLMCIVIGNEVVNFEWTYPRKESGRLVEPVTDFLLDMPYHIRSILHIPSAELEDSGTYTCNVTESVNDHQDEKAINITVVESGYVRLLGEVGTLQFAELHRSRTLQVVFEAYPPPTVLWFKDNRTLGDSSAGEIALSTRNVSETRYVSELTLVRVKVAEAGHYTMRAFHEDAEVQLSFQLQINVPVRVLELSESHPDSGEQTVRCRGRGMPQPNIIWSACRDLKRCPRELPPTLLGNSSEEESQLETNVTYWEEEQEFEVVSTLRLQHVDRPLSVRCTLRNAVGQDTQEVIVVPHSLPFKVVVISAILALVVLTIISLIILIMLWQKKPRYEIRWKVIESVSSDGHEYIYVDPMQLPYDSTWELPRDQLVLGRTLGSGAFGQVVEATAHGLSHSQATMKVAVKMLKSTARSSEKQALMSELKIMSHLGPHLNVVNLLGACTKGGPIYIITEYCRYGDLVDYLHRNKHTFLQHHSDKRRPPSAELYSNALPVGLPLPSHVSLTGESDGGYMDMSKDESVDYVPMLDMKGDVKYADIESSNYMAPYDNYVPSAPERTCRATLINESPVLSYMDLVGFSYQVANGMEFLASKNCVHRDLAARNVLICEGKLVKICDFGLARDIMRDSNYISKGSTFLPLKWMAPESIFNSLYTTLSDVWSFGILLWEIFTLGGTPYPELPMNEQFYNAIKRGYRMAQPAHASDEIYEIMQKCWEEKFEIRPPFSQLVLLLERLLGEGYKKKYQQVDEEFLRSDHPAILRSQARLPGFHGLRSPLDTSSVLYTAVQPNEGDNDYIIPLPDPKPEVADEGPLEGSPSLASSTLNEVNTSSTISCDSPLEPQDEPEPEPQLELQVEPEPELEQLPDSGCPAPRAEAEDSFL
Macrophage-stimulating protein receptor, sequence (Q04912 25-304 limits assumed): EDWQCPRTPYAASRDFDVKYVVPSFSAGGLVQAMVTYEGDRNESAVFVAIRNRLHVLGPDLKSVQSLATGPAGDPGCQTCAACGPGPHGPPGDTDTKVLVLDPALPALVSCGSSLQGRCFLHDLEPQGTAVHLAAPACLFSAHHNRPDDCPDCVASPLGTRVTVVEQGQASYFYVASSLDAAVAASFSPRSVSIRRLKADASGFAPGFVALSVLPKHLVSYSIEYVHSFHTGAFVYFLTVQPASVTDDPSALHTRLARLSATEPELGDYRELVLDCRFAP
Macrophage-stimulating protein receptor, sequence (Q04912 310-1400 limits assumed): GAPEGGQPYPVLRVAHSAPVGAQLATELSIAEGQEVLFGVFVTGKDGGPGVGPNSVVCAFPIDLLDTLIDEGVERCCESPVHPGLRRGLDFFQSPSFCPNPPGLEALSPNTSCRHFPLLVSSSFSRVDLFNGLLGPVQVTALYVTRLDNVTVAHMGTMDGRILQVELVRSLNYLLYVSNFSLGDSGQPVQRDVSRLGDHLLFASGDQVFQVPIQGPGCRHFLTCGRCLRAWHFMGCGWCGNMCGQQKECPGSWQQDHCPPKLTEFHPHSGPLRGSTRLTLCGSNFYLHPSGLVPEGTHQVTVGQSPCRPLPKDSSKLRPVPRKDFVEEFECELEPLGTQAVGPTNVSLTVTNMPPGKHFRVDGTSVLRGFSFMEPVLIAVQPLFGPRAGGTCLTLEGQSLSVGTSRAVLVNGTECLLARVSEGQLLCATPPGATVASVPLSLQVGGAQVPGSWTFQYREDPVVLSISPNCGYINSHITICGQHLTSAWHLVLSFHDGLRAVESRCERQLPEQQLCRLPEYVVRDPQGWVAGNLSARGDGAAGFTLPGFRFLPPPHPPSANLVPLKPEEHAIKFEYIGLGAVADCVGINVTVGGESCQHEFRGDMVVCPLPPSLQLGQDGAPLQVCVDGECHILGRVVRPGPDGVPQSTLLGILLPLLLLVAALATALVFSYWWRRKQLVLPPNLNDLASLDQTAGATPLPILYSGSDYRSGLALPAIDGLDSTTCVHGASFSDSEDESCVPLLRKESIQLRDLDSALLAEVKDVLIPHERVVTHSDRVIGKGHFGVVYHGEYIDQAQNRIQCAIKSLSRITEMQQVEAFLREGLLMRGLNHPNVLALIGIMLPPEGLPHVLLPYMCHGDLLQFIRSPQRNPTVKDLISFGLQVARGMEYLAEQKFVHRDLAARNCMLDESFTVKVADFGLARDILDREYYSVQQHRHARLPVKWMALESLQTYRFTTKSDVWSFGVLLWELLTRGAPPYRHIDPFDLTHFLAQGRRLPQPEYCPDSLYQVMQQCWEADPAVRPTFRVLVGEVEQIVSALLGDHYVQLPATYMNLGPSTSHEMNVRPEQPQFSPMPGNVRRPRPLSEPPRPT

SMILES: COCC/C(=N\S(=O)(=O)Cc1ccc(Cl)cc1)Nc1ccc(Oc2ccnc3cc(OCCCN4CCOCC4)c(OC)cc23)c(F)c1
- survival at 360 h [1]: 100%
- IC50 [2]: 0.358 µM
- IC50 [3]: 0.384 µM
- Activity (A549 [4]): Dose-dependent effect
- CL/F [5]: 19.7 mL/min/kg
- Activity [6]: Non-Toxic
- half-life [7]: 3.5 h
- IC50 [8]: 0.00289 µM
- IC50 [9]: 0.00426 µM
- selectivity ratio [10]: 4.2
- AUC [11]: 6.8 µg/h/mL
- IC50 (FHC): 6.12 µM
- Cmax [12]: 1230 ng/mL
- IC50 (HT-29): 0.32 µM
- Activity (A549 [13]): Dose-dependent effect
- IC50 [14]: 0.412 µM
- IC50 (HUVEC): 1.35 µM
- IC50 [15]: 0.565 µM
- Activity [16]: Non-Toxic
- IC50 (A549 [17]): 0.28 µM
- Activity [18]: Non-Toxic
